{"source": "PubChem BioAssay AID602126", "about": "(Broad Institute, 2011)", "note": "Active and inactive are the calls of the source.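 Rule for the calls: active = compounds cutting cell ATP light whose fitted AC50 is at most double the top dose tried; inconclusive = flat moderate signal loss, or an unreliable curve fit; inactive = the rest.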"}
{"tested_on": "ldlA[mSR-BI] CHO cells viability, CellTiter-Glo ATP luminescence, 24 h", "test": "ldlA[mSR-BI] cell viability loss – CellTiter-Glo luminescence, 24 h, dry powder, set 5, cytotoxicity control for SR-BI HDL uptake inhibitor project, dose response (AID 602126)", "outline": "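Detection: luminescence of cellular ATP via CellTiter-Glo luciferase reagent; test system: ldlA[mSR-BI] cells; read-out: IC50 of cell viability from ATP-dependent luminescence; schedule: 24 h compound exposure at 37 °C, then 10 min with detection reagent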"}
{"compound": "CCOC(=O)N1CCC(NC(=O)c2ccc3c(c2)N(Cc2ccc(F)cc2)CCS3)CC1", "AC50": "65.5 µM"}
{"compound": "C[C@@H]1CN([C@H](C)CO)C(=O)c2cc(NC(=O)Cc3cn(C)c4ccccc34)ccc2O[C@H]1CN(C)S(=O)(=O)c1ccccc1", "AC50": "49.8 µM"}
{"compound": "CCC(=O)Nc1ccc(-c2csc(NC(=O)c3cccc(OC)c3)n2)cc1", "AC50": "> 70 µM (inactive)"}
{"compound": "C[C@@H]1CN([C@H](C)CO)C(=O)c2cc(NC(=O)Cc3cn(C)c4ccccc34)ccc2O[C@@H]1CN(C)S(=O)(=O)c1ccc(F)cc1", "AC50": "50.8 µM"}
{"compound": "CCC(=O)N1CCc2cc(-c3csc(NC(=O)c4cc(OC)c(OC)c(OC)c4)n3)ccc21", "AC50": "> 70 µM (inactive)"}
{"compound": "CCc1cc2cc3c(cc2nc1SCC(=O)OC(C)C)OCO3", "AC50": "> 70 µM (inactive)"}
{"compound": "COc1cc(OC)cc(C(=O)Nc2nc(-c3ccc4c(c3)CCN4C(C)=O)cs2)c1", "AC50": "> 70 µM (inactive)"}
{"compound": "Cc1cc(SC(C)C(=O)Nc2ncc(Cl)cc2Cl)nc2ccccc12", "note": "(stereo unspecified)", "AC50": "35.1 µM"}
{"compound": "COc1ccc([C@H]2CC(=O)C=C(c3cccc4c3sc3ccccc34)C2)cc1OC", "AC50": "> 70 µM (inactive)"}
{"compound": "CCC(=O)N1CCc2cc(-c3csc(NC(=O)c4cccc(OC)c4)n3)ccc21", "AC50": "> 70 µM (inactive)"}
{"compound": "CCc1sc(N2C(=O)C3C4CCC(C4=C(C)C)C3C2=O)nc1-c1ccccc1", "note": "(stereo unspecified)", "AC50": "> 70 µM (inactive)"}
{"compound": "COc1ccc(-c2nnn(CC(=O)N(C3CCCCC3)C(C)(C)C(=O)NC3CCCC3)n2)cc1OC", "AC50": "> 70 µM (inactive)"}
{"compound": "COc1ccc(OC)c(CCNC(=O)c2ccc3c(c2)N(Cc2ccc(F)cc2)CCS3)c1", "AC50": "> 70 µM (inactive)"}
{"compound": "CCCN1CCc2cc(-c3csc(NC(=O)c4cc(OC)cc(OC)c4)n3)ccc21", "AC50": "> 70 µM (inactive)"}
{"compound": "CC(C(=O)NC1CCCC1)N(C(=O)Cn1nnc(-c2ccc(Cl)cc2)n1)C1CCCCC1", "note": "(stereo unspecified)", "AC50": "> 70 µM (inactive)"}
{"compound": "COC(=O)c1cn(C(=O)c2cccc3ccccc23)c2ccccc12", "AC50": "38 µM"}
{"compound": "CCNC(=O)N1CCc2cc(-c3csc(NC(=O)c4cc(OC)cc(OC)c4)n3)ccc21", "AC50": "60 µM"}
{"compound": "O=C(Nc1ccc(-c2nc3ccc(NC(=O)c4ccc(Cl)cc4)cc3[nH]2)cc1)c1ccc(Cl)cc1", "AC50": "1.3 µM"}
{"compound": "O=C(Nc1ccccc1Cl)c1ccccc1NS(=O)(=O)c1ccccc1", "AC50": "37.2 µM"}
{"compound": "C[C@@H]1CN([C@@H](C)CO)C(=O)c2cc(NC(=O)Cc3cn(C)c4ccccc34)ccc2O[C@@H]1CN(C)S(=O)(=O)c1ccc(Cl)cc1", "AC50": "> 70 µM (inactive)"}
{"compound": "CC(C(=O)NC1CCCC1)N(C(=O)Cn1nnc(-c2cccc(F)c2)n1)C1CCCCC1", "note": "(stereo unspecified)", "AC50": "> 70 µM (inactive)"}
{"compound": "CC(C)C(=O)N1CCc2cc(-c3csc(NC(=O)c4ccco4)n3)ccc21", "AC50": "> 70 µM (inactive)"}
{"compound": "CC(C(=O)NC1CCCC1)N(C(=O)Cn1nnc(-c2ccc3c(c2)OCO3)n1)C1CCCCC1", "note": "(stereo unspecified)", "AC50": "53 µM"}
{"compound": "CCC(=O)Nc1ccc(-c2csc(N)n2)cc1", "AC50": "> 70 µM (inactive)"}
{"compound": "C[C@@H]1CN([C@@H](C)CO)C(=O)c2cc(NC(=O)Cc3cn(C)c4ccccc34)ccc2O[C@@H]1CN(C)S(=O)(=O)c1ccc(F)cc1", "AC50": "> 70 µM (inactive)"}
{"compound": "CCC(=O)N1CCc2cc(-c3csc(NC(=O)c4cc(OC)cc(OC)c4)n3)ccc21", "AC50": "> 70 µM (inactive)"}
{"compound": "O=C(CN(C(=O)Cn1nnc(-c2ccc(Cl)c(Cl)c2)n1)C1CCCCC1)NC1CCCC1", "AC50": "46.2 µM"}
{"compound": "CCn1c(COc2c(C)cccc2C)nnc1SCC(=O)N1CCN(c2ccccc2)CC1", "AC50": "65.2 µM"}
{"compound": "O=C(Nc1ccccc1)c1ccccc1NS(=O)(=O)c1ccc(Cl)cc1", "AC50": "32.5 µM"}
{"compound": "CCOc1ccccc1/C=C/c1onc(C)c1S(=O)(=O)N1CCC(C(=O)NC(C)(C)C)CC1", "AC50": "> 70 µM (inactive)"}
{"compound": "Cc1ccccc1NC(=O)NCC1CCN(c2ccc(S(=O)(=O)N3CCOCC3)cc2)CC1", "AC50": "58.3 µM"}
{"compound": "COc1cc(OC)cc(C(=O)Nc2nc(-c3ccc4[nH]ccc4c3)cs2)c1", "AC50": "15.6 µM"}
{"compound": "CCC(=O)N1CCc2cc(-c3csc(NC(=O)c4cccc(OC)n4)n3)ccc21", "AC50": "66.5 µM"}
{"compound": "COc1ccc(-c2nnn(CC(=O)N(CC(=O)NC3CCCC3)C3CCCCC3)n2)cc1OC", "AC50": "> 70 µM (inactive)"}
{"compound": "O=C(Nc1cc(Cl)ccc1Cl)c1cc(Br)ccc1NS(=O)(=O)c1ccc(Cl)c([N+](=O)[O-])c1", "AC50": "21 µM"}
{"compound": "CCC(=O)N1CCc2cc(-c3csc(NC(=O)C4CCCO4)n3)ccc21", "note": "(stereo unspecified)", "AC50": "46.5 µM"}
{"compound": "COc1cc(OC)cc(C(=O)Nc2nc(-c3ccc4c(c3)CCN4)cs2)c1", "AC50": "46.5 µM"}
{"compound": "O=C(Nc1nc(-c2ccc3c(c2)CCN3)cs1)c1ccco1", "AC50": "> 70 µM (inactive)"}
{"compound": "C[C@H]1CN([C@@H](C)CO)C(=O)c2cc(NC(=O)Cc3cn(C)c4ccccc34)ccc2O[C@@H]1CN(C)S(=O)(=O)c1ccc(Cl)cc1", "AC50": "> 70 µM (inactive)"}
{"compound": "COCC(=O)N1CCc2cc(-c3csc(NC(=O)c4cc(OC)cc(OC)c4)n3)ccc21", "AC50": "> 70 µM (inactive)"}
{"compound": "O=C(CN(C(=O)Cn1nnc(-c2ccc3c(c2)OCO3)n1)C1CCCCC1)NC1CCCC1", "AC50": "> 70 µM (inactive)"}
